Experimental data: ChEMBL document CHEMBL1811814, “Synthesis and evaluation of indole, pyrazole, chromone and pyrimidine based conjugates for tumor growth inhibitory activities--development of highly efficacious cytotoxic agents” (Eur J Med Chem, 2010)

Columns and labels:
Format in all cases: functional
SF-295 = assay: Growth inhibition of human SF295 cells
SNB-19 = assay: Growth inhibition of human SNB19 cells assessed tumor cell growth at 10^-5 M; set-up: scale not given: the % may be the effect or the level left
Procedure, shortened: (§1)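 Single-dose screen at 10^-5 M across the 60 human tumor cell line panel, run to NCI standards. The value is the percent growth of each cell line in the presence of compound. Compounds active at this dose moved on to five-concentration testing (10^-4 to 10^-8 M).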

CCRF-CEM = assay: Growth inhibition of human CCRF-CEM cells assessed tumor cell growth at 10^-5 M; set-up: scale not given: the % may be the effect or the level left
Procedure, shortened: (§2)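 NCI 60-human-tumor-cell-line panel screen. Each compound was tested at a single concentration of 10^-5 M, and percent growth of tumor cells was recorded for each cell line. Growth inhibition was expressed from these percent-growth values.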

ACHN = assay: Growth inhibition of human ACHN cells assessed tumor cell growth at 10^-5 M; set-up: scale not given: the % may be the effect or the level left; procedure, shortened: as §2
OVCAR-4 [1] = assay: Growth inhibition of human OVCAR4 cells assessed tumor cell growth at 10^-5 M; set-up: scale not given: the % may be the effect or the level left; procedure, shortened: as §2
MOLT-4 = assay: Growth inhibition of human MOLT4 cells
SR [2] = assay: Growth inhibition of human SR cells
HT-29 = assay: Growth inhibition of human HT-29 cells assessed tumor cell growth at 10^-5 M; set-up: scale not given: the % may be the effect or the level left; procedure, shortened: as §2
SN12C = assay: Growth inhibition of human SN12C cells
SK-OV-3 = assay: Growth inhibition of human SKOV3 cells assessed tumor cell growth at 10^-5 M; set-up: scale not given: the % may be the effect or the level left; procedure, shortened: as §2
[3] = Growth inhibition of human Hs 578T cells assessed tumor cell growth at 10^-5 M; set-up: scale not given: the % may be the effect or the level left; procedure, shortened: as §2
UACC-62 = assay: Growth inhibition of human UACC62 cells assessed tumor cell growth at 10^-5 M; set-up: scale not given: the % may be the effect or the level left; procedure, shortened: as §1
A549 = assay: Growth inhibition of human A549 cells
SR [4] = assay: Growth inhibition of human SR cells assessed tumor cell growth at 10^-5 M; set-up: scale not given: the % may be the effect or the level left; procedure, shortened: as §1
COLO 205 = assay: Growth inhibition of human COLO205 cells assessed tumor cell growth at 10^-5 M; set-up: scale not given: the % may be the effect or the level left; procedure, shortened: as §2
SK-MEL-28 = assay: Growth inhibition of human SK-MEL-28 cells assessed tumor cell growth at 10^-5 M; set-up: scale not given: the % may be the effect or the level left; procedure, shortened: as §2
HCT-15 = assay: Growth inhibition of human HCT15 cells assessed tumor cell growth at 10^-5 M; set-up: scale not given: the % may be the effect or the level left; procedure, shortened: as §2
Malme-3M = assay: Growth inhibition of human MALME-3M cells
NCI-H460 = assay: Growth inhibition of human NCI-H460 cells assessed tumor cell growth at 10^-5 M; set-up: scale not given: the % may be the effect or the level left; procedure, shortened: as §2
EKVX = assay: Growth inhibition of human EKVX cells assessed tumor cell growth at 10^-5 M; set-up: scale not given: the % may be the effect or the level left; procedure, shortened: as §2
HOP-92 = assay: Growth inhibition of human HOP92 cells assessed tumor cell growth at 10^-5 M; set-up: scale not given: the % may be the effect or the level left; procedure, shortened: as §2
LOX IMVI = assay: Growth inhibition of human LOXIMVI cells
M14 = assay: Growth inhibition of human M14 cells assessed tumor cell growth at 10^-5 M; set-up: scale not given: the % may be the effect or the level left; procedure, shortened: as §2
PC-3 = assay: Growth inhibition of human PC3 cells
SNB-75 = assay: Growth inhibition of human SNB75 cells assessed tumor cell growth at 10^-5 M; set-up: scale not given: the % may be the effect or the level left; procedure, shortened: as §1
OVCAR-5 = assay: Growth inhibition of human OVCAR5 cells
OVCAR-4 [5] = assay: Growth inhibition of human OVCAR4 cells
NCI/ADR-RES = assay: Growth inhibition of human NCI/ADR-RES cells assessed tumor cell growth at 10^-5 M; set-up: scale not given: the % may be the effect or the level left; procedure, shortened: as §2
[6] = Growth inhibition of human […] cells assessed tumor cell growth at 10^-5 M; set-up: scale not given: the % may be the effect or the level left; procedure, shortened: as §2
[7] = read-out: LC50 (the source's name)

Compound `O=C1/C(=C\c2coc3ccccc3c2=O)c2ccccc2N1c1c(Cl)cccc1Cl` has a GI50 (SF-295) of 4.2 µM, a CC50 (SF-295; [7]) of over 100 µM and an Activity (SNB-19) of 62.58%. It also gave an Activity (CCRF-CEM) of 21.08%, an Activity (ACHN) of 54.64% and an Activity (OVCAR-4 [1]) of 49.54%. The GI50 (MOLT-4) was 2.9 µM, the GI50 (SR [2]) was 1.4 µM and the CC50 (SR [2]; [7]) was over 100 µM. For the same compound, the Activity (HT-29) was 47.62%, the GI50 (SN12C) was 3.3 µM and the CC50 (SN12C; [7]) was over 100 µM. The Activity (SK-OV-3) was 74.8%, the Activity [3] was 27.37% and the Activity (UACC-62) was 36.62%. For the same compound, the GI50 (A549) was 4.2 µM, the CC50 (A549; [7]) was over 100 µM and the Activity (SR [4]) was 19.47%. For the same compound, the Activity (COLO 205) was 55.33%, the Activity (SK-MEL-28) was 47.32% and the Activity (HCT-15) was 24.69%. The GI50 (Malme-3M) was 2.4 µM, the CC50 (Malme-3M; [7]) was over 100 µM and the Activity (NCI-H460) was 19.05%. For the same compound, the Activity (EKVX) was 33.14%, the Activity (HOP-92) was 32.08% and the GI50 (LOX IMVI) was 1.5 µM. The CC50 (LOX IMVI; [7]) was 57.5 µM, the Activity (M14) was 43.38% and the GI50 (PC-3) was 1.3 µM. For the same compound, the CC50 (PC-3; [7]) was over 100 µM, the Activity (SNB-75) was 62.74% and the GI50 (OVCAR-5) was 20.8 µM. For the same compound, the CC50 (OVCAR-5; [7]) was over 100 µM, the GI50 (OVCAR-4 [5]) was 3.6 µM and the CC50 (OVCAR-4 [5]; [7]) was over 100 µM. The Activity (NCI/ADR-RES) was 36.14% and the Activity [6] was 10.21%.
